Assay [1] relates to mouse middle cerebral artery occlusion (MCAO) model of ischemic stroke. The experiment in a line: MCAO ischemic stroke model, cerebral infarct volume. Format: in vivo.
The test system is the same in assay [2]. The experiment in a line: Open-field test after MCAO. Format: in vivo. As to conditions: middle-aged mice after MCAO; vs vehicle; over 4 weeks. In outline: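 The model used 60 min right MCAO in middle-aged male and female C57BL/6 mice. Test compound or PBS vehicle was infused by osmotic minipump for 3 days. Testing was at baseline and on post-MCAO days 2, 7, 14, 21 and 28. Mice started from a corner of a 16″ acrylic box and explored ~10 min. Total photobeam breaks and center-zone break percentage were recorded. This test preceded rotarod by 1 h. Data are mean ± S.D.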

Assay [3] has the same test system. The experiment in a line: Rotarod test after MCAO. Type of assay: in vivo. As to conditions: middle-aged mice after MCAO; 4–40 rpm, 5 min; over 4 weeks. A digest of the protocol: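 Middle-aged male and female C57BL/6 mice underwent 60 min right MCAO. They received test compound or PBS by osmotic minipump for 3 days. Rotarod was done at baseline and on post-MCAO days 2, 7, 14, 21 and 28, 1 h after open-field testing. The rod accelerated 4–40 rpm over 5 min. Each mouse had two trials 30 min apart, and mean latency to fall (s) was used. Data are mean ± S.D.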

Assay [4] concerns primary human monocyte-derived macrophages. The experiment in a line: Calcium influx assay on human monocyte-derived macrophages. Type of assay: cell-based. Conditions: ATP 50 μM, 15 min pretreatment. A digest of the protocol:
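Monocytes came from fresh whole blood of healthy donors. They were matured 5–7 days in RPMI with GM-CSF (5 ng/mL), then seeded at 10^4 cells/dish for ≥24 h. Cells were loaded with Calbryte 590 AM for 60 min in HBSS/HEPES and washed. They were pretreated 15 min with test compound (0, 0.1, 0.3, 0.6, 1, 3 μM), then stimulated with ATP 50 μM. Confocal images were taken every 6 s for up to 4 min, and peak Ca2+ amplitude was quantified.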

For assay [5], the system named is mouse middle cerebral artery occlusion (MCAO) model of ischemic stroke. The experiment in a line: Novel Object Recognition Task. Type of assay: in vivo. As to conditions: middle-aged mice, 4 weeks after MCAO; dose of 3 mg/kg; p < 0.05 vs Veh.
In another assay the target is T1, hP2X1R (Homo sapiens, UniProt P51575).
T1 sequence (P51575 1-399): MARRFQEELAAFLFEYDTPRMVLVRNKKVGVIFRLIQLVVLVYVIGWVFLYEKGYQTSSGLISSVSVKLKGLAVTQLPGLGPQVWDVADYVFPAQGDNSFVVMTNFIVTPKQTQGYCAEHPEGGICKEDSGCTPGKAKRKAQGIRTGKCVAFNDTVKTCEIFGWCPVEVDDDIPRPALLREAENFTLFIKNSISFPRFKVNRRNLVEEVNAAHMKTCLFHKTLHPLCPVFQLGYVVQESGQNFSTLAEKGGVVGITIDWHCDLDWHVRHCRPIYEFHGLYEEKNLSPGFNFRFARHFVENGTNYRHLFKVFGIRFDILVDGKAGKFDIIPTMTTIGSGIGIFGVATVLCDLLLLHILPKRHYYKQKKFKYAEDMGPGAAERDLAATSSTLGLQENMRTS
The experiment in a line: cell-based. Conditions: CHO-K1, read-out: hP2X1R % inhib.

In assay [6] the test system is mouse middle cerebral artery occlusion (MCAO) model of ischemic stroke. As to conditions: mice, 1 mg/kg/day × 3 days, administered 4 h after onset of stroke; cited from earlier work.
Assay [7] deals with 45 receptors, channels, and transporters. The experiment in a line: PDSP off-target binding screen at 45 receptors, channels and transporters. As to conditions: at 10 μM.
The test system of a further assay is mP2X4R. As to conditions: cited from earlier work.
The test system of the next assay is P2X7R. Conditions: cited from earlier work.
The mark [8] stands for this setting: young adult male mice (8–12 weeks), doses of 1.5 and 3.0 mg/kg/day × 3 days continuous infusion (Alzet minipump), 3 days after stroke, vs Veh.
Where [9] appears, read: young adult male mice, 5 mg/kg/day × 3 days continuous infusion, 3 days after stroke, vs Veh.

SMILES strings stand for the structures.

As for `CCN(CC)CC.O=C1CC(=O)N(c2ccnc(-c3noc(=S)[nH]3)c2)c2ccc3ccccc3c2N1` [Compound 21u, 5-(2-(5-Thioxo-4,5-dihydro-1,2,4-oxadiazol-3-yl)pyridin-4-yl)-1,5-dihydro-2H-naphtho[1,2-b][1,4]diazepine-2,4(3H)-dione], the “effective dose in murine MCAO ischemic stroke model” value in assay [1] (neuroprotective and neuro-rehabilitative properties) is 1.5 mg/kg. Also, in assay [1] (setting [8]), the cortical infarct volume entry was “significantly reduced” and the “total hemispheric infarct volume” value was “significantly reduced”. Also, the “total exploratory behavior (total beam breaks, open-field task)” value in assay [2] is on record as “did not show any differences”. Further, the “motor coordination and balance (rotarod)” value in [3] was “did not improve”. In assay [4] (HMDM of healthy subjects), the “inhibition of ATP-induced increase in calcium influx” value is “dose-dependent (0–3 μM) inhibition”. Moreover, the “doses giving a significant decrease of the peak Ca2+ amplitude” value in assay [4] (vs ATP only) was no less than 0.6 µM. The “learning and memory function (NORT)” value in assay [5] was “significant retention of memory”.

As to `CC(=O)NCc1ccc2ccc3c(c2c1)NC(=O)CC(=O)N3c1cccc(-c2noc(=S)[nH]2)c1` [Compound 21i, N-((2,4-Dioxo-5-(3-(5-thioxo-4,5-dihydro-1,2,4-oxadiazol-3-yl)-phenyl)-2,3,4,5-tetrahydro-1H-naphtho[1,2-b][1,4]diazepin-10-yl)-methyl)acetamide], the inhibition at 30 µM at hP2X1R was no more than 31%.

Take `O=C1CN=C(c2cccc(Br)c2)c2oc3ccccc3c2N1` [Compound 3, 5-(3-bromophenyl)-1,3-dihydro-2H-benzofuro[3,2-e][1,4]diazepin-2-one]: the stroke infarct size result in assay [6] is reported as “reduced”.

In the case of `CCN(CC)CC.O=C1CC(=O)N(c2cccc(-c3noc(=S)[nH]3)c2)c2cc(Br)c3ccccc3c2N1` [Compound 21d, 7-Bromo-5-(3-(5-thioxo-4,5-dihydro-1,2,4-oxadiazol-3-yl)-phenyl)-1,5-dihydro-2H-naphtho[1,2-b][1,4]diazepine-2,4(3H)-dione], the “off-target binding at 45 receptors, channels, and transporters” value (shortened to “off-target binding at 45 receptors”) in assay [7] is listed as “no significant interactions”.

With `O=C1CC(=O)N(c2cccc(-c3noc(=S)[n-]3)c2)c2ccc3ccccc3c2N1.[Na+]` [Compound 5, 5-(3-(5-Thioxo-4,5-dihydro-1,2,4-oxadiazol-3-yl)phenyl)-1,5-dihydro-2H-naphtho[1,2-b][1,4]diazepine-2,4(3H)-dione], the “off-target binding at 45 receptors” value in assay [7] was “no significant interactions”. For the same compound, the “potency in blocking mP2X4R effects in vitro compared with hP2X4R” value in the assay on mP2X4R was “as potent”. Besides, the “activity at the P2X7R” value in the assay with P2X7R was “inactive”.

For `Cc1ccc2c3c(ccc2c1)N(c1cccc(-c2noc(=S)[n-]2)c1)C(=O)CC(=O)N3.[Na+]` [Compound 22c], the “off-target binding at 45 receptors” value in assay [7] is “no significant interactions”. Besides, in [1] (setting [9]), the cortical infarct volume entry is recorded as “not significant”, the striatal infarct volume entry is reported as “not significant” and the “total hemispheric infarct volume” value is given as “moderate but significant decrease”.

As for `O=C1CC(=O)N(c2cccc(-c3noc(=S)[nH]3)n2)c2ccc3ccccc3c2N1` [Compound 21v, 5-(6-(5-Thioxo-4,5-dihydro-1,2,4-oxadiazol-3-yl)pyridin-2-yl)-1,5-dihydro-2H-naphtho[1,2-b][1,4]diazepine-2,4(3H)-dione], the inhibition at 30 µM at hP2X1R is no more than 31%.
